Structures are written as SMILES. The source made the active and inactive calls. The calls are words filed in the database; no cut-off is given here. Bounds are passed on as bounds.

The target of test [1] is T1, Ubiquitin carboxyl-terminal hydrolase 2 (Homo sapiens, UniProt O75604).
T1 sequence (O75604 whole entry): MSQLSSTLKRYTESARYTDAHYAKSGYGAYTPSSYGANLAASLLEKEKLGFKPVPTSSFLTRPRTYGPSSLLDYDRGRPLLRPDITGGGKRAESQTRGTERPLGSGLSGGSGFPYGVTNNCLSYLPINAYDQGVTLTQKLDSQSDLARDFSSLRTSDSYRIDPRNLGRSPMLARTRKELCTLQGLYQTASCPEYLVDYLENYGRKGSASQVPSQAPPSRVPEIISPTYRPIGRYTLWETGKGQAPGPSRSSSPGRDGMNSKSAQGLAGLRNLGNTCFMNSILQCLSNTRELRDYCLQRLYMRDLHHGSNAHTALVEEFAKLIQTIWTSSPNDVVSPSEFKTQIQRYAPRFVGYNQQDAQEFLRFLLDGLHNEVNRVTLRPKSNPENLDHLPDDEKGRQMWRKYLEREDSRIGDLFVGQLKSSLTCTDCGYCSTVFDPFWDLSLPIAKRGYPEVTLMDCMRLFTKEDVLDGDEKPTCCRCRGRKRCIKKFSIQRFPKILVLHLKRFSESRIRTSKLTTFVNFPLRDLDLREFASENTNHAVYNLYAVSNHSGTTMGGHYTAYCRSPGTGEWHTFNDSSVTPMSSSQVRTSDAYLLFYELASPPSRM
Put plainly: (§1) Inhibition of human USP2a (258 to 605 residues) expressed in Escherichia coli BL21(DE3) using Ub-AMC as substrate incubated for 30 mins measured at 30 secs interval by fluorescence assay. In short, it runs like this:
(§2)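 USP2a purified by Ni-chelate, Q-Sepharose flow-through and gel filtration in PBS pH 7.4 with 5 mM DTT. Enzyme at 10 nM in 50 mM Tris/HCl pH 7.5, 1 mM EDTA, 1 mM MgCl2, preincubated 30 min with compound. Ub-AMC 500 nM then added. Fluorescence (ex 355/em 460 nm) read every 30 s. Turbidity checked at 600 nm. Excess wild-type ubiquitin served as positive control. Percent inhibition was fitted to dose-response curves.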

For test [2], the target named is T2, Ubiquitin carboxyl-terminal hydrolase 2 (Homo sapiens) (UniProt O75604).
T2 sequence (whole entry): T1 sequence (O75604 whole entry)
Put plainly: (§3) Binding affinity to 15N-Gly/Cys/Ser/Trp-labeled human USP2a expressed in Escherichia coli BL21(DE3) assessed as change in chemical shift by NMR method. The gist of the method: (§4)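 Selectively 15N-Gly/Cys/Ser/Trp-labeled USP2a from gel filtration in PBS pH 7.4 with 5 mM DTT, with 10% D2O added for lock. Ligand stock was 50 mM in d6-DMSO. Titration run in three steps at protein:compound ratios 1:1, 1:5 and 1:15. Binding followed as cross-peak shifts.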

In test [3] the target is T2, Ubiquitin carboxyl-terminal hydrolase 2 (Homo sapiens). Put plainly: Inhibition of USP2a in human HCT116 cells assessed as downregulation of cycline D1 expression at 20 uM after 48 hrs by Western blot analysis. The test is classed as cell-based. The gist of the method:
(§5)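 HCT 116 and MCF-7 cells were exposed to 20 μM compound or an equivalent DMSO portion and cultured for 48 h. Cyclin D1 levels were then assessed by western blot.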

Test [4] has the same target. Put plainly: Inhibition of USP2a in human MCF7 cells assessed as downregulation of cycline D1 expression at 20 uM after 48 hrs by Western blot analysis. The test is classed as cell-based. In short, it runs like this: as §5
Test [5] has as its target T1, Ubiquitin carboxyl-terminal hydrolase 2. The test is described as §3. In short, it runs like this: as §4
Test [6] has as its target T2, Ubiquitin carboxyl-terminal hydrolase 2 (Homo sapiens). The test is described as follows: Inhibition of human USP2a (258 to 605 residues) expressed in Escherichia coli BL21(DE3) at 2000 uM using Ub-AMC as substrate incubated for 30 mins measured at 30 secs interval by fluorescence assay. The gist of the method: as §2
In test [7] the target is Ubiquitin carboxyl-terminal hydrolase 7 (Homo sapiens) (UniProt Q93009). Put plainly: Inhibition of human USP7 (208 to 561 residues) catalytic domain expressed in Escherichia coli BL21(DE3) at 10 to 2000 uM using Ub-AMC as substrate incubated for 30 mins measured at 30 secs interval by fluorescence assay. The gist of the method: (§6)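 GST-tagged USP7 catalytic domain (208-561) was expressed at 16 °C overnight. Tag removed with PreScission protease, then purified by Q-Sepharose, Mono Q and gel filtration in 50 mM Tris/HCl, 150 mM NaCl, 2 mM DTT. Activity measured by Ub-AMC hydrolysis (500 nM substrate, ex 355/em 460 nm, 30 s reads) after 30 min preincubation with compound. Values are mean ± SD.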

Test [8] shares this target. The test is described as follows: Inhibition of human USP7 (208 to 561 residues) catalytic domain expressed in Escherichia coli BL21(DE3) at 10 uM using Ub-AMC as substrate incubated for 30 mins measured at 30 secs interval by fluorescence assay. The gist of the method:
as §6

The target in test [9] is T2, Ubiquitin carboxyl-terminal hydrolase 2 (Homo sapiens). The test is described as §1. In short, it runs like this: as §2

Sequence of Ubiquitin carboxyl-terminal hydrolase 7 (Homo sapiens) (Q93009 whole entry, looked up, the tested form may be a part): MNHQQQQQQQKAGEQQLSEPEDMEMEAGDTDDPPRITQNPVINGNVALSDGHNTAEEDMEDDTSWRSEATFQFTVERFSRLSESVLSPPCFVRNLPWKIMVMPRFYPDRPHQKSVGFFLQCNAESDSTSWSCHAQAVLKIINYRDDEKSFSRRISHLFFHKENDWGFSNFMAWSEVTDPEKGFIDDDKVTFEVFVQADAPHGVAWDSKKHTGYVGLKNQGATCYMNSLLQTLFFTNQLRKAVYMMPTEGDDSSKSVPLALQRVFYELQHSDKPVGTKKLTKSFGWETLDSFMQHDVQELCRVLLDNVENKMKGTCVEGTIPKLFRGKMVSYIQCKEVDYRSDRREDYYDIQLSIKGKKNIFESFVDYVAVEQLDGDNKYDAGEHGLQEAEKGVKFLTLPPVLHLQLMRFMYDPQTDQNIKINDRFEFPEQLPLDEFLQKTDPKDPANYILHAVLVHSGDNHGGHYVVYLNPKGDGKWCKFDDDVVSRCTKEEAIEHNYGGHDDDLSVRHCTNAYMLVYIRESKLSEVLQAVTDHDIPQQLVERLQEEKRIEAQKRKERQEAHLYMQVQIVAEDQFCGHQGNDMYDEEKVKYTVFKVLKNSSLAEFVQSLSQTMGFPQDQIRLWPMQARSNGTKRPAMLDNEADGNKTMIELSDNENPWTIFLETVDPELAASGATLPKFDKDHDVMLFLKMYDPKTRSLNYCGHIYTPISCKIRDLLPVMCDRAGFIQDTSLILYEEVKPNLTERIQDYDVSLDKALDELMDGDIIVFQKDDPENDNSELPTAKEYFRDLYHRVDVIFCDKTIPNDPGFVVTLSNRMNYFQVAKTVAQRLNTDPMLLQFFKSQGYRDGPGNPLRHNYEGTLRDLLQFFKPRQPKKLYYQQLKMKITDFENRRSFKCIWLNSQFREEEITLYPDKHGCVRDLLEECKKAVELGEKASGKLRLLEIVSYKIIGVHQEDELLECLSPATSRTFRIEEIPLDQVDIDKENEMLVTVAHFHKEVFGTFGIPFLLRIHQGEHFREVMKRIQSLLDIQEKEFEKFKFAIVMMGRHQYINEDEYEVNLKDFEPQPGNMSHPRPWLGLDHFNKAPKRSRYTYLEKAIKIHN

`O=C(O)COCc1cc(-c2cccs2)on1`: in test [1], the IC50 result is listed as “Not Active”.

Turning to `O=C(O)CNC(=O)c1cc(-c2cccs2)on1`, the IC50 result in [1] was “Not Active”.

Consider `Nc1ccc(-c2cnco2)cc1`, for which, in test [2], the outcome was inactive.

As for `Cc1c(CO)cnn1-c1ccccc1`, in [1], the IC50 result is reported as “Not Active”.

For `CCCn1nc(C(=O)OCc2cc(-c3cccs3)on2)c2ccccc2c1=O`, the IC50 in test [1] (read-out: IC50) was above 100 µM.

For `Cc1cc(C#N)cc(C)c1O`, the IC50 in test [1] (read-out: IC50) was above 5000 µM.

Take `Nc1cc(-c2ccccc2)n[nH]1`: in [2], the outcome was inactive. The IC50 in test [1] (read-out: IC50) was above 5000 µM.

Turning to `CC(Oc1ccc(C#N)cc1)C(=O)OCc1cc(-c2cccs2)on1` (stereo unspecified), the IC50 in test [1] (read-out: IC50) is above 50 µM.

`COc1ccc(N2CC(C(=O)OCc3cc(-c4cccs4)on3)CC2=O)cc1` (stereo unspecified): in test [1], the IC50 result was “Not Active”.

With `CC(C)(C)OC(=O)CNC(=O)c1cc(-c2cccs2)on1`, the IC50 entry in [1] is on record as “Not Active”.

For the compound `CN1CCOc2cc(C#N)ccc21`, the IC50 entry in test [1] is reported as “Not Active”.

For `COC(=O)c1ccc2cc[nH]c2c1`, in test [2], the result was inactive.

For the compound `Cl.NCc1ccc(Cc2cccs2)cc1`, the IC50 result in [1] was “Not Active”.

With `O=C(O)c1cc(-c2cccs2)on1`, in [1], the IC50 entry is reported as “Not Active”.

Consider `OCc1cc(-c2cccs2)on1`, for which the inhibition result in test [3], in test [4] and in test [7] was “inactive” throughout. For the same compound, the dissociation constant Kd in test [5] stood at 900 µM. The inhibition entry in test [6] is “Active”. Further, the IC50 in [1] (read-out: IC50) stood at 1300 µM.

For `COc1ccc2c(c1)CCCC2=O`, the outcome in test [2] was inactive.

Turning to `NCc1ccc(-c2csnn2)cc1`, the IC50 in test [1] (read-out: IC50) was above 5000 µM.

Take `O=C(OCc1cc(-c2cccs2)on1)c1ccc(S(=O)(=O)N2CCOCC2)cc1`: the IC50 entry in test [1] is reported as “Not Active”.

In the case of `CSc1nnc(-n2cccc2)s1`, in test [2], the result was inactive.

For the compound `NC(=O)c1c(N)sc2c1CCCC2`, the IC50 in test [1] (read-out: IC50) was found to be 8.7 µM.

On to `NC(=O)c1c(NC(=O)COCc2cc(-c3cccs3)on2)sc2c1CCCC2`, for which the inhibition result in [3] and in test [4] was “Active” each time. For the same compound, the inhibition result in test [8] was “inactive”. For the same compound, the IC50 in test [1] (read-out: IC50) was 3.3 µM. The inhibition result in test [9] is “Dose-dependent effect”.
